The text below walks through data of PubChem BioAssay AID588322 (Southern Research Specialized Biocontainment Screening …, 2011).

The structures appear in SMILES notation. Active and inactive are the calls of the source.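 Rule for the calls: active = compound blocking phage lysis by over 30% at some tested dose and judged capsule specific; inactive = the rest.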

Broadly, the IC50 is the midpoint of a concentration-inhibition curve.

One test concerns E. coli EV36 T7 phage lysis, OD600 3 h. Briefly: capsule-loss sensitization to T7 lysis – T7 phage, set 5, selectivity assay for bacterial capsule biogenesis inhibitors, dose response (AID 588322).
Conditions: not given
The procedure, abridged:
(§1)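 Measure: Capsule-loss-dependent T7 phage lysis judged from culture OD600; Test system: Escherichia coli EV36, a K1:K-12 hybrid strain; Incubation: 1.5 h compound pre-incubation, 37 °C, then 3 h phage infection; Measured by: OD600 absorbance at 3 h post-infection; Doses: dilution series from 100 to 0.39 µM final, 1% DMSO.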
Consider `O=C(Nc1cc(-c2ccccc2)sc1C(=O)O)c1ccc(Br)o1`, for which the IC50 is 8.13 µM (inactive).
Same read-out and setting: in the case of `O=C(Nc1cc(-c2ccccc2)sc1C(=O)O)c1cc2ccccc2o1` it was 7.11 µM (inactive); in that of `O=C(Nc1cc(-c2ccccc2)sc1C(=O)O)c1cccc(Cl)c1`, 33.4 µM (inactive).
Still for that read-out and setting: in the case of `CCOc1ccc(-c2cc(NC(=O)c3c(F)cccc3F)c(C(=O)O)s2)cc1` it was 0.71 µM (inactive); in that of `O=C(Nc1cc(-c2ccccc2)sc1C(=O)O)c1cccc(F)c1`, 29.4 µM (inactive).
On the same count and under the same terms, in the case of `CCOc1ccc(-c2cc(NC(=O)c3cccc(Cl)c3)c(C(=O)O)s2)cc1` it was 4.25 µM (inactive); in that of `O=C(Nc1cc(-c2ccccc2)sc1C(=O)O)c1ccc(Cl)s1`, 15 µM (inactive); in that of `CCOc1ccc(-c2cc(NC(=O)c3ccc(OC)c(OC)c3)c(C(=O)O)s2)cc1`, 7.72 µM (inactive).
Turning to `O=C(O)c1sc(-c2ccccc2)cc1NC(=O)C1CCCC1`, the IC50 is 57.4 µM (inactive).
Same read-out and setting: as for `Cc1c(C(=O)Nc2cc(-c3ccccc3)sc2C(=O)O)oc2ccccc12`, the figure is 30.1 µM (inactive); as for `O=C(Nc1cc(-c2ccccc2)sc1C(=O)O)c1ccc2c(c1)OCCO2`, 12.7 µM (inactive).
As for `O=C(Nc1cc(-c2ccccc2)sc1C(=O)O)c1cc(Cl)c2c(c1)OCCO2`, the IC50 was 16 µM (inactive).
The same measure, in the same setting: in the case of `O=C(Nc1cc(-c2ccccc2)sc1C(=O)O)c1cccs1` it was 7.11 µM (inactive); in that of `O=C(O)c1sc(-c2ccccc2)cc1NC(=O)C1CCCCC1`, 55 µM (inactive).
On the same count and under the same terms, in the case of `Cc1ccc(C(=O)Nc2cc(-c3ccccc3)sc2C(=O)O)s1` it was 41.7 µM (inactive).

Tested on in a further test: not listed separately
Described as above. The settings on record: E. coli EV36 T7 phage lysis, OD600 3 h; at 100 µM (top of the series). The procedure, abridged:
as §1
For the compound `COC(=O)c1sc(-c2ccccc2)cc1NC(=O)c1c(F)cccc1F`, the cell growth (A600 at 3 h p.i., % of EV36+DMSO+T7 control); lower = more lysis is 111% (inactive).
The same measure, in the same setting: in the case of `Cc1onc(-c2ccccc2)c1C(=O)Nc1cc(-c2ccccc2)sc1C(=O)O` it was 104% (inactive).
Same read-out and setting: as for `CCOc1ccc(-c2cc(NC(=O)c3c(F)cccc3F)c(C(=O)OC)s2)cc1`, the figure is 114% (inactive).
